# High-throughput results deposited in PubChem BioAssay by several laboratories.
# 14-3-3 Bad PPI = disrupts binding of bovine 14-3-3 zeta to phospho-Bad peptide. TR-FRET 14-3-3zeta/Dy647-pBad peptide displacement, 1 h. P63103. inhibition, % at 21.7 µM. 220,000 compounds, 0.71% hits;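 active = inhibition above about 70%, limit read from the data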;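 also: 0% = full 14-3-3 plus peptide FRET controls and 100% = background without 14-3-3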
# MDM2 E3 inh = blocks human Mdm2 ubiquitin ligase activity; Q00987; cell-based MDM2 ubiquitination luciferase reporter, 2 h; 0 = plate control, 100 = twice control, blank-subtracted; signal enhancement, % at 5 µM; 210,000 compounds, 0.11% hits;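 active = signal enhancement of 30% or more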;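 also: luminescence tracks abundance of the self-degrading MDM2-luciferase fusion protein; higher signal means inhibition of MDM2 E3 ligase activity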
#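 Assay system: stable mammalian line carrying autodegrading MDM2–luciferase fusion reporter; Input: 2000 cells in each well; Compound dosing: single-point 5 µM; Schedule: 2 h compound exposure at 37 °C; Signal: SteadyLite luciferase luminescence after 15 min room-temperature reagent incubation; Evaluation: % luminescence enhancement versus blank-corrected plate control mean; Benchmarks: plate controls and plate blanks.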
# Wee1 degr inh = human Wee1 degradation inhibition, primary screen; P30291; 220,000 compounds, 1.2% hits; reporter increase, % at 5 µM; AID 1321; HeLa Luc-Wee1K328M stability, luciferase luminescence; 100% = proteasome inhibitor MG132 effect;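 active = activation above the mean of all tested compounds plus 3 SD, set per screening run, cut at about 8.8% in these data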;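 also: cells exposed to compound for 20 h before luminescence read; 0% = DMSO alone and 100% = MG132 at 30 µM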
# Target sequence (P30291 whole entry K328M): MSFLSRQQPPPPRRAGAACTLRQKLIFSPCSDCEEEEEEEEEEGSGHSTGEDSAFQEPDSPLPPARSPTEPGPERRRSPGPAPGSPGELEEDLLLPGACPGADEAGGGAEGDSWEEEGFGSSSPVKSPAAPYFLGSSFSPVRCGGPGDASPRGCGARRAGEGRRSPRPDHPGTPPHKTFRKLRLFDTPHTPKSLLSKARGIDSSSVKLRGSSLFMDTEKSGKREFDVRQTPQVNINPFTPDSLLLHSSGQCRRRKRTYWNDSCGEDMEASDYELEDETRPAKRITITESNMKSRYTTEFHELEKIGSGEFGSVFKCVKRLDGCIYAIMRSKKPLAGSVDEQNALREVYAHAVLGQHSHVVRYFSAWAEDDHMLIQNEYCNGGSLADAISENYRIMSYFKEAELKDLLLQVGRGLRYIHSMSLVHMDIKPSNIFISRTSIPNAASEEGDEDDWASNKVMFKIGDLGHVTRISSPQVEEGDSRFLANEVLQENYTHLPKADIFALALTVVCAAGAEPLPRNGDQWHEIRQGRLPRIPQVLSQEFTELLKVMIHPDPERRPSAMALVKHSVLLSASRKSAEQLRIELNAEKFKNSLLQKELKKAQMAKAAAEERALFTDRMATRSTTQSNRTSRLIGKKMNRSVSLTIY
# Tb hexokinase = blocks Trypanosoma brucei hexokinase 1 activity; recombinant TbHK1, G6PDH-coupled NADH A340; inhibition, % at 10 µM; 220,000 compounds, 0.11% hits; AID 1430;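 active = inhibition of 50% or more in the single-dose primary screen; inactive = inhibition below 50%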
# Hck Nef HTS = inhibitors of human Hck kinase activated by Nef; 220,000 compounds, 0.68% hits; AID 463187; inhibition, % at 20 µM; Recombinant Hck-YEEI plus Nef, Z-Lyte FRET kinase assay;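 active = Hck-Nef kinase inhibition above about 50%, limit read from the data; inactive = inhibition below that limit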;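 also: 0% = DMSO with Hck plus Nef and 100% = Hck alone without Nef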
# Starred values were filed as active, the others as inactive; x = no result shown; + = active, no number; [ ] = remark or other dose. The list is not random: actives were taken first. Their share in the collection is about 2.7%.
SMILES,14-3-3 Bad PPI,MDM2 E3 inh,Wee1 degr inh,Tb hexokinase,Hck Nef HTS
OC(C#CCN1CCCC1)(c1ccccc1)c1cccnc1 (stereo not given),57,x,10*,-2,16
COc1ccc(N2CCN(C(=O)CN3CCN(C(c4ccccc4)c4ccccc4)CC3)CC2)cc1,10,-17,-1,-6,0
Cc1cccc(Cn2c(=O)n(Cc3ccco3)c(=O)c3ccccc32)c1,-1,-12,10*,-2,4
O=C(O)C(C/C(=N/O)c1ccc(Br)cc1)P(=O)(c1ccccc1)c1ccccc1 (stereo not given),-3,1,0,-15,10
CCOc1ccc(CC(=O)NNC(=S)NCCc2ccccc2)cc1,-14,2,-1,6,16
O=C(NN1C(=O)c2ccccc2NC1c1ccccn1)c1ccc([N+](=O)[O-])cc1 (stereo not given),21,-11,3,23,0
CCN1CCC(CNCc2cn(-c3ccc(OC)cc3)nc2-c2ccccc2Cl)C1 (stereo not given),10,2,3,-6,-3
Cc1ccc(-c2c(C(=O)Nc3ccccc3C)c(C)[nH]c(=S)c2C#N)o1,0,3,0,-17,56*
Cc1ccc(SC(C)C(=O)Nc2cccc(N(C)S(C)(=O)=O)c2)cc1 (stereo not given),75*,-1,-2,1,2
CCOC(=O)c1c(C)[nH]c(C(=O)COC(=O)c2ccc(O)cc2O)c1C,11,-17,-2,-13,-6
CCOC(=O)Nc1ccc(OCc2nnc3c4ccccc4c(C)nn23)cc1,9,0,-3,-1,7
CCOc1ccc(N2C(=O)CC(S/C(N)=N/N=C/c3cccs3)C2=O)cc1 (stereo not given),10,-5,-2,-19,0
CN(C)Cc1nc2ccccc2c(=O)n1Cc1nc(-c2cccc([N+](=O)[O-])c2)cs1,98*,-22,-1,3,18
COCCn1nnnc1C(c1ccccc1)N1CCN(C)CC1 (stereo not given),72*,-11,-5,3,0
CCN(CC)S(=O)(=O)N1CCN(S(=O)(=O)N2CCOCC2)CC1,-5,-14,-3,-1,39
CCS(=O)(=O)N1Cc2ccccc2CC1C(=O)Nc1cccc(C)c1 (stereo not given),5,-9,9.9*,5,19
CCNC(=S)Nc1cccc(F)c1C,-4,-4,-2,-2,1
Cc1cc(C(=O)C(C)Sc2cccc[n+]2[O-])c(C)n1-c1ccc(Cl)cc1 (stereo not given),0,3,2,-14,4
O=C(c1ccc(COc2ccccc2Cl)o1)N1N=C(C(F)F)CC1(O)C(F)F (stereo not given),-13,5,11*,-5,8
Oc1cccc(C(O)CNCc2ccc(-c3ccccc3)cc2)c1 (stereo not given),77*,-13,-1,0,16
O=C(OCc1ccccc1)/C(=C/c1ccc(Cl)cc1)NC(=O)c1ccccc1Cl,80*,-30,-2,-1,0
COc1ccc(N2CCN(C(=O)c3ccc(NS(=O)(=O)c4cccs4)cc3)CC2)cc1,14,-13,9.0*,6,19
O=C(c1cccnc1Cl)N1CCOCC1,-14,-12,7,5,-7
COc1ccc(NC(=O)c2ccc(Cl)nc2)cc1S(=O)(=O)N1CCCCC1,91*,-13,0,-3,-8
COc1ccc(S(=O)(=O)Oc2ccc3c(c2)O/C(=C\c2cccnc2)C3=O)cc1,-1,-18,3,-19,1
SMILES,14-3-3 Bad PPI,MDM2 E3 inh,Wee1 degr inh,Tb hexokinase,Hck Nef HTS
COc1cc(/C=N/NC(=O)c2cncc(Br)c2)ccc1OC(=O)c1ccc2c(c1)OCO2,15,-5,-1,-21,1
Cc1cc(C)n(-c2nc3ccccc3c(=O)n2OCc2ccc(F)cc2)n1,70*[fluorescence artefact?],7,3,16,4
CN=CC1=C(O)C(C(=O)OC)C(C)(C)CC1=O (stereo not given),12,-4,1,-4,21
CCOC(=O)c1c(C)oc2c1c(CN1CCN(C(=O)OCC)CC1)c(O)c1ccccc12,-5,0,0,19,2
Cc1cc(=O)oc2c(CN3CC(C)OC(C)C3)c(O)c(Cl)cc12 (stereo not given),6,-10,-2,-15,+
Cc1c(C(=O)O)cccc1-c1ccc(/C=C2/NC(=O)N(c3ccccc3)C2=O)o1,-5,-10,1,-12,49
O=C(N/N=C/c1cccc([N+](=O)[O-])c1)c1cccc(Br)c1,-3,-11,9.4*,1,19
COC(=O)c1ccc(CSc2ncnc3c2nnn3-c2ccc(OC)cc2)o1,0,4,12*,5,-7
